Experimental data from different studies.
Target: Myotonin-protein kinase (DMPK, Homo sapiens, UniProt Q09013)
Sequence (Q09013 1-629, as in one of the studies): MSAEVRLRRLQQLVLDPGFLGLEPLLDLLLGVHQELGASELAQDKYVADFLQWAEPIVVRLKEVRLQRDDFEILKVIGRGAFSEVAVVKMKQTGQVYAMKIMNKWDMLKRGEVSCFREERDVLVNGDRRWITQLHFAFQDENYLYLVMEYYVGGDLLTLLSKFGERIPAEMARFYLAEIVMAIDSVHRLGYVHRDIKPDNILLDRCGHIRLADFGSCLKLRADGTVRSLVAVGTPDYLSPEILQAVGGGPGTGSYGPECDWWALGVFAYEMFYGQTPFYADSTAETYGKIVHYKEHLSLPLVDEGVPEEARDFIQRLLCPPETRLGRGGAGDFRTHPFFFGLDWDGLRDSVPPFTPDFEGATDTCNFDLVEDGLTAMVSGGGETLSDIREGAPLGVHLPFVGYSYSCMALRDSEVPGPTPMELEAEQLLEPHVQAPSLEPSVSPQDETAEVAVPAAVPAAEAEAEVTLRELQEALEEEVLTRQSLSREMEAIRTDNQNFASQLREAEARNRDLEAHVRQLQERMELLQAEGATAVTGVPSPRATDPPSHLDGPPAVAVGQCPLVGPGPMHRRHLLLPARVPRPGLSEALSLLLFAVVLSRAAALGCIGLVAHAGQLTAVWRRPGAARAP

| SMILES | assay | conditions | remaining binding |
| --- | --- | --- | --- |
| C[C@H](c1cccc(C#N)c1)n1cc(Cl)cc(C(N)=O)c1=N | cell-free assay, competition with immobilised ligand | 1 µM | 100% |
| CN(c1nccc(-c2cnn3ncccc23)n1)C1CC1 | binding | 1 µM | 100% |
| CNC(=O)[C@@H]1CC[C@@H](n2c(-c3ccc4cnccc4c3)nc3ccc(C(=O)NCc4cccc(C(N)=O)c4)cc32)C1 | binding, competition with immobilised ligand | 1 µM | 86% |
| CN(C)c1ncc(F)c(-c2cnn3ncccc23)n1 | binding | 1 µM | 100% |
| Nc1cnc(N2CCc3cc(S(=O)(=O)Nc4c(F)cc(Cl)cc4F)cc(N4CCCC4=O)c32)nc1 | cell-free assay, competition with immobilised ligand | 1 µM | 100% |
| C=CC(=O)N1CCC(C(=O)NCC(=O)N2CCN(c3nc(-c4cnc(N)nc4C(F)F)nc(N4CCOCC4)n3)CC2)CC1 | binding, competition with immobilised ligand | 1 µM | 87% |
| CCC(=O)N[C@H]1CC[C@@H](C(=O)N(C)c2ccc(-c3nc4ccccc4o3)cc2)C1 | cell-free assay, competition with immobilised ligand | 1 µM | 100% |
| Cc1cnc(Nc2ccc(C(=O)N3CCC(N4CCCC4)CC3)cc2)nc1-c1cc2ccccc2s1 | binding, competition with immobilised ligand | 1 µM | 100% |
| CNC(=O)c1ccc(Nc2ncc(C(F)(F)F)c(NCc3nccnc3N(C)S(C)(=O)=O)n2)cc1 | cell-free assay, competition with immobilised ligand | 0.1 µM | 16% |
| O=C(c1ccc(Nc2ncc(Cl)c(-c3cc4ccccc4s3)n2)cc1)N1CCC(N2CCCC2)CC1 | binding, competition with immobilised ligand | 1 µM | 75% |
| O=c1nc(-c2ccccn2)sc2ccccc12 | binding, competition with immobilised ligand | 1 µM | 100% |
| N[C@H]1CCN(c2nccc(-c3cnn4ncccc34)n2)C1 | binding | 1 µM | 57% |
| CCN1CCN(Cc2ccc(C(=O)Nc3ccc(C)c(Oc4ccc5c(c4)CC(=O)N5)c3)cc2C(F)(F)F)CC1 | binding, competition with immobilised ligand | 1 µM | 88% |
| O=C1CCc2cc(Nc3cc(OC4CCOCC4)c([N+](=O)[O-])cc3Cl)ccc2N1 | cell-free assay, competition with immobilised ligand | 1 µM | 96% |
| O=C(NCC1CCOCC1)c1n[nH]cc1NC(=O)c1c(F)cccc1F | binding, competition with immobilised ligand | 1 µM | 38% |
| COc1cnc(Nc2cccc(S(N)(=O)=O)c2)nc1N1CCN(c2ccccc2)C(=O)C1 | binding, competition with immobilised ligand | 1 µM | 100% |
| CN(C)c1nccc(-c2cnc3ncccn23)n1 | binding | 1 µM | 82% |
| O=C(c1ccc(Nc2nccc(-c3cc4ccccc4s3)n2)cc1)N1CCC(N2CCCC2)CC1 | binding, competition with immobilised ligand | 1 µM | 100% |
| Cc1cnn2ncc(-c3ccnc(N(C)C)n3)c2c1 | binding | 1 µM | 100% |
| CCS(=O)(=O)c1cc2cc(C[C@@](O)(CC(C)(C)c3ccc(F)cc3C(N)=O)C(F)(F)F)[nH]c2cn1 | cell-free assay, competition with immobilised ligand | 1 µM | 85% |
| c1cncc(-c2cccc(Nc3nccc(NC4CCCCC4)n3)c2)c1 | binding, competition with immobilised ligand | 10 µM | 100% |
| C[C@@H]1CCN(c2nccc(-c3cnn4ncccc34)n2)C1 | binding | 1 µM | 90% |
